Assay results of several laboratories.
Lines come from different studies, so protocols differ.
Sample: Caco-2

Compound	concentration	time	pH	Papp A→B [×10⁻⁶ cm/s]
CNS(=O)(=O)Cc1ccc2[nH]cc(CCN(C)C)c2c1	5 µM	2 h		0.36
O=C(NCc1nc(-c2ccc(C(F)(F)F)cc2)cs1)[C@H]1CCCN(C(=O)CO[C@H]2CCCNC2)C1			pH 7.4	0.15
N=C(N)NCCCNC(=O)[C@@H]1CCCCN1C(=O)[C@@H](CC1CCCCC1)NCC(=O)O	5 µM	2 h		0.05
CN(C)CC(=O)OCc1cc2[nH]c(=S)n(Cc3cccnc3)c(=O)c2cc1Cl	10 µM	90 min	pH 7.4	42.5
Cc1ncc(Cl)cc1NCc1ccc(C(=O)N[C@@H](CC2CCCC2)C(=O)NC2CC2)s1	5 µM	2 h	pH 7.4	0.22
CNC(C)(C)COCC(=O)N1CCC[C@H](C(=O)NCc2nc(-c3ccc(C(F)(F)F)cc3)cs2)C1			pH 7.4	0.19
N#Cc1ccc(C[C@H](Nc2c(Nc3ccc(Br)cc3)c(=O)c2=O)C(=O)N2CCc3ccccc32)cc1	100 µM	2 h		2
COc1cc(NC(=O)Cn2cc(Cl)c3cc(F)c(-c4cnn(C)c4)cc32)cc(OC)c1OC				0.08
O=c1c(O[C@@H]2O[C@H](CO)[C@H](O)[C@H](O)[C@H]2O)c(-c2ccc(O)c(O)c2)oc2cc(O)cc(O)c12	50 µg/mL			0.256
CC[C@]1(O)C[C@@H]2CN(CCc3c([nH]c4ccccc34)[C@@](C(=O)OC)(c3cc4c(cc3OC)N(C)[C@H]3[C@@](O)(C(=O)OC)[C@H](OC(C)=O)[C@]5(CC)C=CCN6CC[C@]43[C@@H]65)C2)C1	10 µM	2 h		1.69
C[C@@H]1O[C@@H](OC[C@H]2O[C@@H](Oc3c(-c4ccc(O)c(O)c4)oc4cc(O)cc(O)c4c3=O)[C@H](O)[C@@H](O)[C@@H]2O)[C@H](O)[C@H](O)[C@H]1O	50 µg/mL			0.228
O=c1c(-c2ccc(O)cc2)coc2cc(O)ccc12	100 µg/mL	2 h		27.4
O=c1c2cc(Cl)ncc2[nH]c(=S)n1Cc1cccnc1	10 µM	90 min	pH 7.4	34.6
COc1ccc(-c2cc(=O)c3c(O)cc(O[C@@H]4O[C@H](CO[C@@H]5O[C@@H](C)[C@H](O)[C@@H](O)[C@H]5O)[C@@H](O)[C@H](O)[C@H]4O)cc3o2)cc1O	100 µg/mL	2 h		45.2
O=C(NCc1nc(-c2ccc(C(F)(F)F)cc2)cs1)[C@H]1CCCN(C(=O)COCCN2CCCCC2)C1			pH 7.4	3.9
O=c1cc(-c2ccccc2)oc2cc(O)c(O)c(O)c12	100 µg/mL	2 h		9.23
N#Cc1ccc(C[C@H](Nc2nnc(-c3ccc(F)cc3)s2)C(=O)N2CCc3ccccc32)cc1	100 µM	2 h		11.2
COc1ccccc1OCCNCC(O)COc1cccc2[nH]c3ccccc3c12 (stereo not shown)	5 µM	2 h		4.98
O=C(O)[C@H]1O[C@@H](Oc2cc3oc(-c4ccccc4)cc(=O)c3c(O)c2O)[C@H](O)[C@@H](O)[C@@H]1O	100 µg/mL	2 h		10.8
